Source: PubChem BioAssay
ROMK mod = modulates human ROMK potassium channel activity | AID 1918 | Tet-inducible ROMK, thallium flux fluorescence; actives lie on both sides | 130,000 compounds, 2% hits | B-score at 10 µM | P48048;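 active means signal ratio slope over the read window, or its plate-corrected B-score, at least 3 SD from the plate mean, either direction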;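 further: B-score of the F/F0 ratio slope over 7 to 12 s after thallium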
Target sequence (P48048 whole entry, looked up): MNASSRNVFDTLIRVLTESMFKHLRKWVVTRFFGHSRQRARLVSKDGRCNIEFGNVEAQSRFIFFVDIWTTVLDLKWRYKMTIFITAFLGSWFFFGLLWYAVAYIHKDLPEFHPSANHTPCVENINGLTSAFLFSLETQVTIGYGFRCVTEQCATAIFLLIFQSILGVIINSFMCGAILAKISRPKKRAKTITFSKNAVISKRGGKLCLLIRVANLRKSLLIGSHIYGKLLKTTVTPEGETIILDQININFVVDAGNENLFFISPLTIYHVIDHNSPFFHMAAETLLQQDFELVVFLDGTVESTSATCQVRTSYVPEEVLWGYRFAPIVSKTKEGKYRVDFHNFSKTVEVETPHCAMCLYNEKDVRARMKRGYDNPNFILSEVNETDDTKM
Dynein transport = blocks dynein driven cargo transport along microtubules. 220,000 compounds, 0.47% hits. z-score, hits read low. 3617.4 mouse cells, GR-EGFP nuclear translocation imaging; test concentration mostly 20 µM; stimulated with dexamethasone, 1 µM; stronger effect = lower value;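 active means plate z-score of nuclear minus cytoplasmic receptor signal below a set negative limit, without overly bright fluorescence or cell loss, cut at about -3.5 in these data, passing the limit was not always enough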;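 further: z-score of nuclear minus cytoplasmic ring GR-EGFP intensity difference per well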
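Buffer or medium: Induction medium lacking tetracycline, stripped serum | Also added: Dexamethasone agonist, 1.0 µM final, for 30 min | Timing: 48 h induction, 1 h compound, 30 min dex at 37 °C | Detection: Formaldehyde fixation, Hoechst nuclear stain, 10x automated fluorescence imaging | Measure: Nuclear versus cytoplasmic GR-EGFP signal, averaged per well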
DTT redox prof = compounds producing H2O2 with reducing agent – biochemical, NIH compound library profiling, artefact control for MLSCN library redox annotation, primary screen; AID 878; 200,000 compounds, 0.03% hits; DTT-dependent redox cycling H2O2, phenol red/HRP absorbance; 100% = 100 µM peroxide control, 0% = buffer; activation, % at 10 µM;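 active means activation of at least 50% relative to the plate's high and low controls in the primary single-dose screen; inactive means activation below 50%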;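 further: compound incubated with DTT at 0.8 mM final as the reducing agent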
Cl transport mod = modulators of human KCC2 chloride dependent transport; 190,000 compounds, 2.2% hits; B-score of Tl+ flux slope (higher = more flux/activation; lower = inhibition) at 10 µM; KCC2 cells, thallium flux FluoZin-2 fluorescence;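 active means thallium flux slope and its plate-corrected score both differing from the plate sample mean at a set confidence after two filtering rounds, in either direction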;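 further: slope of fluorescence scaled to starting intensity during 10 to 20 s after thallium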
Autophagy mod = modulators of autophagy | 190,000 compounds, 0.98% hits | calls only at 10 µM (by protocol) | MEF GFP-LC3 puncta imaging; test concentration mostly 10 µM | AID 463193;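 active means percentage of spot-positive cells more than 3 SD above its plate mean, without a fluorescence outlier flag or 80% toxicity; inconclusive means no clear call, values can overlap the other calls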
KCC2 sec1 = KCC2 (human) modulation, secondary assay | shares compounds with Cl transport mod | HEK293-KCC2, thallium flux, FluoZin2 fluorescence; stronger effect = higher value | normalised thallium flux (F/F0 slope) at 10 µM | 3,700 compounds, 15% hits;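 active means thallium flux slope above the same plate's solvent-only control mean plus 3 SD; inconclusive means the two replicate wells disagree; inactive means no significant difference from solvent-only control wells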
KCC2 bumet counter = thallium flux persisting under bumetanide in KCC2 cells, counter-screen secondary assay. shares compounds with Cl transport mod. HEK293-KCC2 + bumetanide/ouabain, thallium flux FluoZin2; stronger effect = higher value. normalized thallium flux at 10 µM. 3,700 compounds, 49% hits. AID 1714;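 active means thallium entry rate above the same plate's blocked-transporter control wells by more than 3 SD; inconclusive means the two repeat wells disagree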;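 further: raw slope of fluorescence over initial fluorescence between 10 and 20 s after thallium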
KCC2 secondary2 = KCC2 (human) modulation, second secondary assay; 3,700 compounds, 23% hits; HEK293-KCC2, thallium flux FluoZin2 fluorescence; actives lie on both sides; F/F0 rise rate, 10–20 s post-thallium; normalized thallium flux at 10 µM; shares compounds with Cl transport mod; AID 1715;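 active means thallium flux slope more than 3 SD above or below the plate's solvent-only control mean, mostly below; inconclusive means the two repeat wells disagreed; inactive means no significant shift from solvent-only controls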
HEK counter1 = acts in parental HEK cells, KCC2 counter-screen. shares compounds with Cl transport mod. HEK293 parental cells, thallium flux FluoZin2, ouabain; baseline-ratio fluorescence slope, 10–20 s after thallium. thallium flux rate (normalised fluorescence) at 10 µM. 3,700 compounds, 46% hits. AID 1716;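 active means thallium flux rate significantly above the same plate's solvent-only control wells, beyond their mean plus 3 SD; inconclusive means the two replicate wells gave conflicting results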
KCC2 ouabain = confirmation of human KCC2 modulators with ouabain. 3,700 compounds, 48% hits. HEK293-KCC2, thallium flux FluoZin2 fluorescence; bidirectional: low = inhibitor, high = activator. shares compounds with Cl transport mod. raw Tl+ flux slope (below DMSO = inhibition, above = activation) at 10 µM;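 active means thallium flux slope beyond 3 SD from same-plate DMSO control mean in most replicates, usually higher, sometimes lower; inconclusive means repeat tests gave conflicting results; inactive means no significant difference from controls in most replicates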;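 further: slope of initial-normalized fluorescence between seconds 10 and 20 after thallium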
HEK counter2 = counter-screen for KCC2 modulators: effect in parental HEK293 cells; thallium flux FluoZin-2 fluorescence slope; AID 1718; 3,700 compounds, 33% hits; shares compounds with Cl transport mod; thallium flux slope at 10 µM;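 active means thallium flux slope above the same plate's solvent-control mean plus 3 SD in both duplicate wells; inconclusive means duplicate wells that disagreed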;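 further: run without ouabain in cells lacking the KCC2 cotransporter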
A number is an active result; 0 = inactive; ? = inconclusive; - = no result given. A selection: hits, their analogues and other compounds. The true share with any hit is near 4.1%.

SMILES	ROMK mod	Dynein transport	DTT redox prof	Cl transport mod	Autophagy mod	KCC2 sec1	KCC2 bumet counter	KCC2 secondary2	HEK counter1	KCC2 ouabain	HEK counter2
C/C(=N\NC(=O)c1cccc([N+](=O)[O-])c1)c1ccco1	-	0	-	12.4	-	0	0.0246	0	0.0192	0.0291	0.0258
Cc1ccc(CN(CC(=O)NC(C)(C)C)C(=O)CNC(=O)c2cccs2)cc1	0	0	0	0	0	-	-	-	-	-	-
O=C(Nc1ccncc1)c1ccccc1-c1ccccc1	0	0	0	0	0	-	-	-	-	-	-
CNC(=S)N/N=C(\C)c1ccc(N2CCOCC2)cc1	-	0	0	0	0	-	-	-	-	-	-
Cn1cc(CN2CCC[C@H]2CO)c(-c2cccc(Cl)c2)n1	0	0	0	0	0	-	-	-	-	-	-
C=CCN(c1ccccc1)S(=O)(=O)c1cccc(C(=O)OCC(=O)NCCOC)c1	-	0	-	0	-	-	-	-	-	-	-
C=CCNC(=S)Nc1sc2c(c1C(N)=O)CCCC2	-	0	-	8.27	-	0	0.0143	0	0.0117	0.0282	0.0111
CCSC1=N/C(=C\c2ccc(OC)cc2)C(=O)N1	-	0	0	0	0	-	-	-	-	-	-
NC(=O)c1c(NC(=S)Nc2ccccc2)sc2c1CCCC2	0	0	0	0	0	-	-	-	-	-	-
S=C(NCc1ccccc1Cl)Nc1ccccc1Cl	0	0	0	6.1	0	0	0.012	0	0	?	0
O=C(CSc1nnc(Cc2ccccc2)o1)c1ccccc1	0	0	0	-4.4	0	0	?	0.024	0	?	0
COc1cccc(Nc2nc(-c3ccc(O)cc3)cs2)c1	-	0	0	0	0	-	-	-	-	-	-
COc1cc(C(=S)N2CCOCC2)ccc1OC(=O)Cc1ccc(F)cc1	0	0	0	-4.8	0	0	0	0.028	0	0.015	0
COc1ccc(N2C(=S)N=C(Nc3ccccc3)C23CCCCC3)cc1	-	0	0	23.2	0	?	0.0261	0	0.0142	0.0291	0.0124
O=c1[nH]nc(-c2ccc(F)cc2)cc1Cc1ccccn1	0	0	-	0	-	-	-	-	-	-	-
CCc1cc(-c2n[nH]c(=S)n2CC)cs1	0	0	0	0	0	-	-	-	-	-	-
Cc1nn(-c2ccccc2)nc1C(=O)c1c(C)[nH]n(-c2ccccc2)c1=O	0	0	-	10.7	-	0.0148	0.0285	0	?	0.0335	?
CCCCNC(=S)N/N=C/c1sccc1C	-	0	0	10	0	0	0.017	0	0.019	?	?
COc1cc(SC)ccc1C(=O)Nc1nccs1	0	0	0	0	0	-	-	-	-	-	-
Cc1cc(CN(C)C(=O)CC2C(=O)NCCN2Cc2c(F)cccc2Cl)on1 (stereo unspecified)	-	0	-	7.87	-	0	0	0	0	0	0
COc1cccc2sc(NNC(=O)C3COc4ccccc4O3)nc12 (stereo unspecified)	0	0	0	20	0	0.021	0.03	?	0.019	0.026	0.021
CCOc1ccc(/C=C(\C#N)C(=O)Nc2cccnc2)cc1	-	0	0	0	0	-	-	-	-	-	-
CCN1CCN(C(=O)CCCCCn2c(=O)[nH]c3cc(C(=O)OC)ccc3c2=O)CC1	-	0	0	0	0	-	-	-	-	-	-
COc1ccc(N2CCN(C(=O)Cc3ccc(S(=O)(=O)N4CCOCC4)s3)CC2)cc1	0	0	0	0	0	-	-	-	-	-	-
CCOC(=O)/C(C#N)=C1/C=C(C)NC(c2ccccc2O)=N1	0	0	0	-3.8	0	0	0	0.022	0.0053	0.013	?
SMILES	ROMK mod	Dynein transport	DTT redox prof	Cl transport mod	Autophagy mod	KCC2 sec1	KCC2 bumet counter	KCC2 secondary2	HEK counter1	KCC2 ouabain	HEK counter2
Cc1ccc(CNC(=O)CCC2CCCN(C(=O)c3ccc4c(c3)OCO4)C2)o1 (stereo unspecified)	0	0	0	-	0	-	-	-	-	-	-
O=C1OCC2=C1C(c1ccc(F)cc1)c1cc3c(cc1N2)OCCO3 (stereo unspecified)	0	0	0	0	0	-	-	-	-	-	-
O=C(Nc1nnc(-c2cccc(F)c2)s1)Nc1ccccc1F	0	0	0	3.8	0	0	0	0	0	0	0
N#Cc1nc(Cc2cccc3ccccc23)oc1NCCCN1CCOCC1	0	0	0	-5.6	0	?	0	0	0	0.014	0.011
CC(=O)c1ccc(-n2c(SCC(=O)c3c[nH]c4ccccc34)nc3ccccc3c2=O)cc1	-	0	0	0	0	-	-	-	-	-	-
O=C1C2CCCCC2C(=O)N1c1ccc(NC2CCN(Cc3ccccc3)CC2)c([N+](=O)[O-])c1 (stereo unspecified)	0	0	0	-8.5	0	0	0.0077	0.026	0	0.014	0
Cc1nnc(NC(=O)c2ccc3ccccc3c2)o1	0	0	0	-	0	0.012	0.0158	0	0.0107	0.0261	0
N#CCCN1CCN(C2=NC(=O)/C(=C\c3cccs3)S2)CC1	0	0	0	0	0	-	-	-	-	-	-
COc1ccc(NC(=O)CSc2nnc(CNc3ccc(F)cc3)o2)c(OC)c1	-	0	0	-4.1	0	0	0	0	0	?	0
O=C(Nc1ccc(S(=O)(=O)NCc2ccccc2)cc1)c1ccccc1[N+](=O)[O-]	-	0	0	-6.56	0	0	0	0.025	0	?	0
Cc1ccc(NC(=S)N(CCCN2CCC(C)CC2)Cc2ccco2)cc1C	0	0	0	0	0	-	-	-	-	-	-
CCOC(=O)c1ccc2nc(Nc3nc4ccc(F)cc4s3)sc2c1	0	0	0	0	0	-	-	-	-	-	-
Cc1cc(-c2nnc(SCC(=O)Nc3ccccc3Cl)n2C)no1	-	0	-	0	-	-	-	-	-	-	-
Cc1cc(-c2nc3ncccc3o2)ccc1NC(=S)NC(=O)c1ccco1	0	0	0	10.3	0	0.0129	0.0403	0	0.0346	0.0351	0.0164
Cc1ccccc1C(=O)NC(=S)Nc1ccccc1C(F)(F)F	-	0	0	-	0	-	-	-	-	-	-
Cc1noc(C)c1C(=O)N1CCCC(C(=O)c2cccc(C(F)(F)F)c2)C1 (stereo unspecified)	0	0	0	0	0	-	-	-	-	-	-
CCn1c(SCC(=O)Nc2ccccc2C)nc2nc3c(cc2c1=O)COC(C)(C)C3	-	0	-	0	-	-	-	-	-	-	-
